Laboratory results: publication PMC3191534 (Translational stroke research, 2011)
Entries after “also recorded” stand apart in the source; their conditions may differ. Where two headings read alike, the source gives them in different places. Marks after values point to notes of the source that are not given here.

Tests used:
[1] = test system: Salmonella typhimurium TA989; experiment: Ames genotoxicity test, TA989; assay type: cell-based
[2] = test system: Salmonella typhimurium TA100; experiment: Ames genotoxicity test, TA100; assay type: cell-based
[3] = Metabolic stability in human and animal liver microsomes, stated across species; assay type: in vitro ADME, dog, rat, mouse
HT22 hippocampal neurons = experiment: In vitro ischemia assay; assay type: cell-based
How it was run: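 HT22 cells were grown in DMEM with 10% FCS and seeded at 5×10^3 cells/well. Next day they were switched to DMEM with 7.5% DFCS and given 20 μM iodoacetic acid ± test compound for 2 h, then fresh IAA-free medium with compound for 20 h. MTT (5 μg/ml) ran 4 h at 37°C, was solubilised in 50% DMF/20% SDS pH 4.7, and A570 was read next day. Runs were done ≥3 times in triplicate; ANOVA/Bonferroni.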

HT22 cells [4] = experiment: Oxidative glutamate toxicity; assay type: cell-based
How it was run: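 HT22 cells (DMEM, 10% FCS) were given the test compound, then 5 mM glutamate 30 min later to deplete GSH. Cell survival was measured 24 h after glutamate. Experiments were repeated at least three times in triplicate, shown as mean ± SD, and analysed by ANOVA with Bonferroni's test (P<0.05).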

HT22 hippocampal cells = experiment: HT22 neuroprotection, IAA or oxidative glutamate toxicity assays stated together; assay type: cell-based; settings: read-out: EC50, neuroprotection, either IAA or oxidative glutamate toxicity assay
HT22 cells [5] = experiment: HT22 cell ATP content in the in vitro ischemia assay; assay type: cell-based; settings: 20 μM IAA; highest dose tested (10 μM)
[6] = test system: H4IIE rat hepatoma cell line; experiment: CeeTox analysis, cellular toxicity panel; assay type: cell-based
P-glycoprotein (PgP) = experiment: P-glycoprotein; assay type: cell-based, rat; settings: 50 μM
How it was run: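 H4IIE cells were exposed to the test compound at a single concentration (50 μM), with and without the PgP inhibitor cyclosporin A. Toxicity was measured by MTT assay and expressed as % control for each condition. The % difference was taken as the PgP interaction measure. The compound came from a DMSO stock, with a DMSO control, in a blinded contract CeeTox study.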

[7] = dog, microsomes
[8] = human, microsomes
[9] = microsomes
[10] = rat, microsomes
[11] = test system: free radical-induced peroxidation; settings: in vitro; cited from earlier work
[12] = test system: rat intraluminal suture stroke model; settings: cited from earlier work
[13] = rat, in vivo; cited from earlier work
[14] = oxidative glutamate toxicity assay

## Nc1ccc2cc3ccccc3cc2c1 [2-aminoanthracene, reference compound]
[1]; TA989+S9, positive control
  Mean no. of positive wells: 48.00
[1]; TA989−S9, positive control
  Mean no. of positive wells: 36.00
[2]; TA100+S9, positive control
  Mean no. of positive wells: 48.00
[2]; TA100−S9, positive control
  Mean no. of positive wells: 48.00

## C[C@]12CC[C@H]3[C@@H](CCC4=CC(=O)CC[C@@]43C)[C@@H]1CC[C@@H]2O [testosterone, reference compound]
[3]; human
  half-life: 10 to 32 min

## Stilbazulenyl nitrone [STAZN]
HT22 hippocampal neurons; IAA assay
  increase in survival: 621%
  maximal level of protection, of total cell survival: approximately 60%
HT22 hippocampal neurons; read-out: EC50, neuroprotection in the IAA assay, estimated, 20 μM IAA, HT22 cells
  EC50: ~1 µM
HT22 cells [4]; 5 mM glutamate, HT22 cells
  concentration at which significance was first achieved: 5 µM
HT22 cells [4]; [14]
  increase in survival: 416%
  maximal level of protection, of total cell survival: ~52%
HT22 hippocampal cells
  EC50: 1 to 5 µM
HT22 cells [5]
  effect on IAA-induced ATP loss: significantly attenuate IAA-induced ATP loss
[6]; H4IIE cells, 300 μM
  decrease in cellular ATP content: ~35%
[6]; H4IIE cells, 24 h
  ATP TC50: >300 µM
  Cell number TC50: >300 µM
  MTT TC50: >300 µM
  MemTox TC50: >300 µM
  Total GSH TC50: >300 µM
[6]; H4IIE cells, 24 h, all assays
  TC50 for all general toxicity measures: > 300 µM
[6]; H4IIE cells, measured as 8-isoprostane
  Membrane lipid peroxidation: 0
[6]; in vitro, HT22 EC50 vs CeeTox toxicity
  therapeutic safety window (efficacy/toxicity ratio): 60–150 fold
P-glycoprotein (PgP)
  interaction with PgP transporters: low-level interaction
P-glycoprotein (PgP); MTT, H4IIE cells, with cyclosporin A
  % Control (compound + CSA): 83.4%
P-glycoprotein (PgP); MTT, H4IIE cells, without CSA
  % Control (compound): 100.3%
P-glycoprotein (PgP); without vs with CSA
  % Difference: 16.9%
[3]
  half-life: 60 to 78 min
[1]; TA989+S9, .001963 mg/ml
  Mean no. of positive wells: 2.33
[1]; TA989+S9, .003906 mg/ml
  Mean no. of positive wells: 1.33
[1]; TA989+S9, .007813 mg/ml
  Mean no. of positive wells: 5.00
[1]; TA989+S9, .015625 mg/ml
  Mean no. of positive wells: 3.00
[1]; TA989+S9, .03125 mg/ml
  Mean no. of positive wells: 4.00
[1]; TA989+S9, .0625 mg/ml
  Mean no. of positive wells: 2.33
[1]; TA989, with or without S9, up to 0.0625 mg/ml (0.106 mM)
  mutagenicity (Ames test outcome): lack of mutagenicity; also recorded: not mutagenic
[1]; TA989−S9, .001963 mg/ml
  Mean no. of positive wells: 1.33
[1]; TA989−S9, .003906 mg/ml
  Mean no. of positive wells: 1.33
[1]; TA989−S9, .007813 mg/ml
  Mean no. of positive wells: 0.33
[1]; TA989−S9, .015625 mg/ml
  Mean no. of positive wells: 0.67
[1]; TA989−S9, .03125 mg/ml
  Mean no. of positive wells: 0.00
[1]; TA989−S9, .0625 mg/ml
  Mean no. of positive wells: 0.67
[2]; TA100+S9, .001963 mg/ml
  Mean no. of positive wells: 7.33
[2]; TA100+S9, .003906 mg/ml
  Mean no. of positive wells: 6.33
[2]; TA100+S9, .007813 mg/ml
  Mean no. of positive wells: 6.67
[2]; TA100+S9, .015625 mg/ml
  Mean no. of positive wells: 6.33
[2]; TA100+S9, .03125 mg/ml
  Mean no. of positive wells: 10.67
[2]; TA100+S9, .0625 mg/ml
  Mean no. of positive wells: 8.67
[2]; TA100, with or without S9, up to 0.0625 mg/ml (0.106 mM)
  mutagenicity (Ames test outcome): lack of mutagenicity; also recorded: not mutagenic
[2]; TA100−S9, .001963 mg/ml
  Mean no. of positive wells: 5.00
[2]; TA100−S9, .003906 mg/ml
  Mean no. of positive wells: 3.67
[2]; TA100−S9, .007813 mg/ml
  Mean no. of positive wells: 6.33
[2]; TA100−S9, .015625 mg/ml
  Mean no. of positive wells: 7.33
[2]; TA100−S9, .03125 mg/ml
  Mean no. of positive wells: 5.00
[2]; TA100−S9, .0625 mg/ml
  Mean no. of positive wells: 5.67
[7]
  Half-life t1/2: 71 min
[7]; 10 min
  Percent remaining of initial compound: 56.2%
[7]; 20 min
  Percent remaining of initial compound: 65.5%
[7]; 0.5 h
  Percent remaining of initial compound: 54.5%
[7]; 1 h
  Percent remaining of initial compound: 47.6%
  drug metabolized: approximately 50%
[8]
  Half-life t1/2: 78 min
[8]; 10 min
  Percent remaining of initial compound: 57.7%
[8]; 20 min
  Percent remaining of initial compound: 39.7%
[8]; 0.5 h
  Percent remaining of initial compound: 46.9%
[8]; 1 h
  Percent remaining of initial compound: 49.1%
  drug metabolized: approximately 50%
[9]
  Half-life t1/2: < 10 min
[9]; mouse
  Half-life t1/2, calculated value in parentheses: 27 min
[9]; mouse, 10 min
  Percent remaining of initial compound: 17.2%
[9]; mouse, 20 min
  Percent remaining of initial compound: 19.8%
[9]; mouse, 0.5 h
  Percent remaining of initial compound: 10.0%
[9]; mouse, 1 h
  Percent remaining of initial compound: 13.8%
  drug metabolized: 86%
[10]
  Half-life t1/2: > 60 min
  Half-life t1/2, calculated value in parentheses: 95 min
[10]; 10 min
  Percent remaining of initial compound: 82.4%
[10]; 20 min
  Percent remaining of initial compound: 76.6%
[10]; 0.5 h
  Percent remaining of initial compound: 80.3%
  drug metabolized: 20%
[10]; 1 h
  Percent remaining of initial compound: 122 ^d %
[11]
  potency relative to NXY-059 at inhibiting free radical-induced peroxidation: 300 times
[12]
  effect on behavior: improved behavior measured up to 30 days following ischemia
  effect on infarct volume: reduced infarct volume in a dose- and time-dependent manner
  neuroprotective doses, times lower than NXY-059: 300–600 times
[13]
  circulating half-life t1/2, first phase of biexponential decline in blood levels: 28 min
